# Measured values: article PMC2574552 (Molecular pharmacology, 2008)
# Read-outs that look alike come from different tables or passages of the source.
# Key:
# NMDA receptor = format: cell-based, rat; conditions: n = 5
# rat mGluR8 = rat mGluR8 (Rattus norvegicus, UniProt P70579); test: rat mGluR8/GIRK thallium flux assay; format: cell-based; conditions: 30 μM; glutamate EC20
# Method in brief: (§1)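 GIRK-coexpressing cells were plated at 15,000/well on poly-D-lysine and grown overnight at 37°C, 5% CO2. They were loaded with 1.7 μM BTC-AM for 1 h at room temperature, then buffer was exchanged. […] Fluorescence was read at 470/540 nm, at 1 Hz for 2 min after agonist. Normalised to no-compound response; mean ± S.E.M.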
# human mGluR2 = human mGluR2 (Homo sapiens, UniProt Q14416); test: human mGluR2 GTPγS binding assay; format: biochemical; conditions: 30 μM; glutamate EC20
# Method in brief: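 Nonspecific binding: 10 μM unlabelled GTPγS. Mixes shaken 60 min at room temperature, filtered, washed three times and counted by scintillation. Normalised to no-compound response; mean ± S.E.M.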
# rat mGluR4 = rat mGluR4 (Rattus norvegicus, UniProt P31423); test: rat mGluR4/GIRK thallium flux assay; format: cell-based; conditions: for Fold shift rmGluR4/GIRK: leftward shift of glutamate concentration-response curve at 30 μM PAM; for % Max rmGluR4/GIRK: maximal potentiated EC20 response vs response to maximal glutamate alone
# human mGluR4 = human mGluR4 (Homo sapiens, UniProt Q14833); test: human mGluR4/Gqi5/CHO calcium mobilization assay; format: cell-based; conditions: for Fold shift hmGluR4/Gqi5: leftward shift of glutamate concentration-response curve at 30 μM PAM
# rat mGluR5 = rat mGluR5 (Rattus norvegicus, UniProt P31424); test: rat mGluR5/HEK calcium fluorescence counterscreen; format: cell-based; conditions: 30 μM; glutamate EC20
# Method in brief: (§2)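 Cells were plated on poly-D-lysine plates in DMEM with 10% dialysed FBS, 20 mM HEPES and 1 mM pyruvate: mGluR1/BHK at 15,000 cells/well, mGluR5/HEK at 20,000 cells/well. They were loaded with 1 μM Fluo-4 AM for 45 min at 37°C in HBSS with 20 mM HEPES and 2.5 mM probenecid. […] Peak fluorescence was taken against control and normalised to no-compound response.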
# rat mGluR7 = rat mGluR7 (Rattus norvegicus, UniProt P35400); test: rat mGluR7/GIRK thallium flux assay; format: cell-based; conditions: 30 μM; L-AP4 EC20
# Method in brief: as §1
# rat mGluR1 = rat mGluR1 (Rattus norvegicus, UniProt P23385); test: rat mGluR1/BHK calcium fluorescence counterscreen; format: cell-based; conditions: 30 μM; glutamate EC20
# Method in brief: as §2
# [1] = system: haloperidol-induced catalepsy; test: reversal of haloperidol-induced catalepsy; format: in vivo; conditions: rat, icv
# Method in brief: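 Male Sprague-Dawley rats (225−255 g) carried third-ventricle cannulae. They received haloperidol 1.5 mg/kg i.p. in 0.2% lactic acid. At 2 h, cataleptic rats (staying on the bar 45−60 s; forepaw-removal latency timed) got icv either L-AP4 (100−1000 nmol/10 μl, artificial CSF), test compound (31 or 93 nmol/10 μl, aqueous vehicle pH 7.4) or vehicle. Rats were retested at 15, 30 and 60 min; 6 rats/group; Dunnett's test versus vehicle.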
# [2] = system: 67 different targets including GPCRs, ion channels, and transporters; test: MDS-Pharma radioligand binding panel; conditions: MDS-Pharma Services; Supplemental Table 2
# [3] = system: reserpine-induced akinesia; test: reversal of reserpine-induced akinesia; format: in vivo; conditions: rat, icv, reserpine 5 mg/kg s.c., 2 h pretreatment
# [4] = solubility in dosing vehicle; format: physicochemical
# mGluR4 = conditions: read-out: potency at mGluR4 in vitro; ref Marino et al., 2003; cited from earlier work
# rat mGluR4, sequence (P31423 33-912): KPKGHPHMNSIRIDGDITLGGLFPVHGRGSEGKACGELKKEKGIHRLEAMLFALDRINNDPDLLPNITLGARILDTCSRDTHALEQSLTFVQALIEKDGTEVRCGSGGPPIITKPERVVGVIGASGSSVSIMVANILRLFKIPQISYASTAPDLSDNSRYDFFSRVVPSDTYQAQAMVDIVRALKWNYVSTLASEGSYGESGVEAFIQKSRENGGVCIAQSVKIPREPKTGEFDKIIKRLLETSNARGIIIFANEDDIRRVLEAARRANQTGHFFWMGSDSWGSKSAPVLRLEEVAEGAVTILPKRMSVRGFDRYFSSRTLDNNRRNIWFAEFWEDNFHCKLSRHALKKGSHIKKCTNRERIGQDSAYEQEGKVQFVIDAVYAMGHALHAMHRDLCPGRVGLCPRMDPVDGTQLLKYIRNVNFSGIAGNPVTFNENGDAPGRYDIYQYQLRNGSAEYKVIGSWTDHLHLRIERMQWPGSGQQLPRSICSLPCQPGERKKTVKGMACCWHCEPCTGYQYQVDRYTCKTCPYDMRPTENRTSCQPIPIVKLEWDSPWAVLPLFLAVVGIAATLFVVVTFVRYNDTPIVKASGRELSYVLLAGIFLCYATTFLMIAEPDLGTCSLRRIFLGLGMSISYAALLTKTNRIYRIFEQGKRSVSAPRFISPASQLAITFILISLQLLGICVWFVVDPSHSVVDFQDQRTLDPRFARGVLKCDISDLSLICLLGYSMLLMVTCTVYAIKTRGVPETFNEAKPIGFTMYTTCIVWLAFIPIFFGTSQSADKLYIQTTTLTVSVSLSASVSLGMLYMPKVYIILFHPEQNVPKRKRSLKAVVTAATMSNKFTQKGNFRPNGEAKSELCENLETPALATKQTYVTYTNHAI
# human mGluR4, sequence (Q14833 33-912): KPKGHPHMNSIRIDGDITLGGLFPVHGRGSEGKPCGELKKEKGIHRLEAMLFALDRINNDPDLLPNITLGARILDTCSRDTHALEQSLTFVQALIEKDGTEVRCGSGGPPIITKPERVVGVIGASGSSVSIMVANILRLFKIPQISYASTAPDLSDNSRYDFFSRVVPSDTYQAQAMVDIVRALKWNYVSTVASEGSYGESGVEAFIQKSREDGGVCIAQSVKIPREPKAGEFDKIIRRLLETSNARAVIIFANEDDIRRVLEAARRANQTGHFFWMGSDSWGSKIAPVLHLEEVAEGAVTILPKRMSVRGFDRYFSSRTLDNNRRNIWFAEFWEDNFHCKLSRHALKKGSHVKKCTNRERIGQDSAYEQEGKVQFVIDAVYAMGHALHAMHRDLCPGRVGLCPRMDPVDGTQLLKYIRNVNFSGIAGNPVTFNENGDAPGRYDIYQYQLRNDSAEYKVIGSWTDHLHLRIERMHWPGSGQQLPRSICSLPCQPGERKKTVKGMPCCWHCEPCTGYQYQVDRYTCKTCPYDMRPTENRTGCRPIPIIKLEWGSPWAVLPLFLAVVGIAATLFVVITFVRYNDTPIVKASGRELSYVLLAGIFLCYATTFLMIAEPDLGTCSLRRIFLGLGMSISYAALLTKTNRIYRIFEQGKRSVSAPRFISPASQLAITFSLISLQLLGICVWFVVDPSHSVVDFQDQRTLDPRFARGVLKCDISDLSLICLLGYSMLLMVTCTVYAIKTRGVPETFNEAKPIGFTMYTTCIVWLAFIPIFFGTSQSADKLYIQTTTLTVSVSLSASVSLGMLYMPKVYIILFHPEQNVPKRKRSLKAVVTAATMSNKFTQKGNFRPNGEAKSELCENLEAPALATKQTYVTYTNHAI
# rat mGluR5, sequence (P31424 21-1203): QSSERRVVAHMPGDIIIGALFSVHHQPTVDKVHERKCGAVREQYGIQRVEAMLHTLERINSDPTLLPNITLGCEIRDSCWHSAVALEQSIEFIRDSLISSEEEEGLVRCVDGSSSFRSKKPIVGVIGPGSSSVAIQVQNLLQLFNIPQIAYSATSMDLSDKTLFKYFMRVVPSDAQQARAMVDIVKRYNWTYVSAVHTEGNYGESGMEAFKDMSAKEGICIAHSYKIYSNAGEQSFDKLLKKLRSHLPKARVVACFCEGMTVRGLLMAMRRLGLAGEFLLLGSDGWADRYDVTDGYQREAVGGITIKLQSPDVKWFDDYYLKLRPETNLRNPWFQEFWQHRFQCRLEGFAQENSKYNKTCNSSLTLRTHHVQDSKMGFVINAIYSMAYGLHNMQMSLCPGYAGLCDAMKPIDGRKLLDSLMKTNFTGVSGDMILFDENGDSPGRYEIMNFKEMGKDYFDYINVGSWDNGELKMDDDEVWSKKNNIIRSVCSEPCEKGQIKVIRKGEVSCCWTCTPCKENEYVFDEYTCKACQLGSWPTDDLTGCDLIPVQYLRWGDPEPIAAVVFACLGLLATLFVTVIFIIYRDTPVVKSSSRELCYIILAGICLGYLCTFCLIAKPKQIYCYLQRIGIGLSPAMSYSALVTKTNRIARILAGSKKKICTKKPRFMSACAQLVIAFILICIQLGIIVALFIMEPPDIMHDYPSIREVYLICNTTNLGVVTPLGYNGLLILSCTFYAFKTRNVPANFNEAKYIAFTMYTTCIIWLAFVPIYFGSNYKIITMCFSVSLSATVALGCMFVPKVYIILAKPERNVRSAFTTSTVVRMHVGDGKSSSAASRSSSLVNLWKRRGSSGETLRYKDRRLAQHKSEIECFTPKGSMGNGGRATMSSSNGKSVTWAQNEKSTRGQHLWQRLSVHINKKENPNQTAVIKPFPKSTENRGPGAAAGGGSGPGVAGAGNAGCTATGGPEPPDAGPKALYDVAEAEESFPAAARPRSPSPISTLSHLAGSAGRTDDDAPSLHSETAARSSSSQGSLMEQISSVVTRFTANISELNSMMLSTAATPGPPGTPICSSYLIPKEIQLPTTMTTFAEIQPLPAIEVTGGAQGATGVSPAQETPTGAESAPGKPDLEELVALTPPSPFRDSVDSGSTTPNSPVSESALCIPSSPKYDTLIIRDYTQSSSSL
# rat mGluR8, sequence (P70579 34-908): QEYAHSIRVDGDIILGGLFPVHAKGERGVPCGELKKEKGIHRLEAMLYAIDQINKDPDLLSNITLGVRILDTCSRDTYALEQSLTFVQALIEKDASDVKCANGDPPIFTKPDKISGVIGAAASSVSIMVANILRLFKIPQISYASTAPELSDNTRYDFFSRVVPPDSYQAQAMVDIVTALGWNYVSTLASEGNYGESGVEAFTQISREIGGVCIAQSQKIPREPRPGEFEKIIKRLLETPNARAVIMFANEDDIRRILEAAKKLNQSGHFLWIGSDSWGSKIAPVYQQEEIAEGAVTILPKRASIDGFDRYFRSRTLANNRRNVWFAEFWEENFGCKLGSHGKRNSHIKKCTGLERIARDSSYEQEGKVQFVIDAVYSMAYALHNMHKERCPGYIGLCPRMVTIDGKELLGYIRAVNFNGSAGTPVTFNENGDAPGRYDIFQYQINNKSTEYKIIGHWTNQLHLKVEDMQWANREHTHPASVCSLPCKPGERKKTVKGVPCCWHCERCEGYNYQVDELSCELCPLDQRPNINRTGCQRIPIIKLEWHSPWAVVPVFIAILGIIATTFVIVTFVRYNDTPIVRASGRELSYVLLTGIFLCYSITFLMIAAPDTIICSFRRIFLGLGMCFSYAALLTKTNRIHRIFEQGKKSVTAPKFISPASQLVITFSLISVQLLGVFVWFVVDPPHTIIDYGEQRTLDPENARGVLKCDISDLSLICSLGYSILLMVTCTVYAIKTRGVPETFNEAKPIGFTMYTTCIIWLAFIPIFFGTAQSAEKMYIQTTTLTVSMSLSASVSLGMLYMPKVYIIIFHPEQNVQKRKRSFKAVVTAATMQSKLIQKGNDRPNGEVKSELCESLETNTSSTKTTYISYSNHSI
# human mGluR2, sequence (Q14416 19-872): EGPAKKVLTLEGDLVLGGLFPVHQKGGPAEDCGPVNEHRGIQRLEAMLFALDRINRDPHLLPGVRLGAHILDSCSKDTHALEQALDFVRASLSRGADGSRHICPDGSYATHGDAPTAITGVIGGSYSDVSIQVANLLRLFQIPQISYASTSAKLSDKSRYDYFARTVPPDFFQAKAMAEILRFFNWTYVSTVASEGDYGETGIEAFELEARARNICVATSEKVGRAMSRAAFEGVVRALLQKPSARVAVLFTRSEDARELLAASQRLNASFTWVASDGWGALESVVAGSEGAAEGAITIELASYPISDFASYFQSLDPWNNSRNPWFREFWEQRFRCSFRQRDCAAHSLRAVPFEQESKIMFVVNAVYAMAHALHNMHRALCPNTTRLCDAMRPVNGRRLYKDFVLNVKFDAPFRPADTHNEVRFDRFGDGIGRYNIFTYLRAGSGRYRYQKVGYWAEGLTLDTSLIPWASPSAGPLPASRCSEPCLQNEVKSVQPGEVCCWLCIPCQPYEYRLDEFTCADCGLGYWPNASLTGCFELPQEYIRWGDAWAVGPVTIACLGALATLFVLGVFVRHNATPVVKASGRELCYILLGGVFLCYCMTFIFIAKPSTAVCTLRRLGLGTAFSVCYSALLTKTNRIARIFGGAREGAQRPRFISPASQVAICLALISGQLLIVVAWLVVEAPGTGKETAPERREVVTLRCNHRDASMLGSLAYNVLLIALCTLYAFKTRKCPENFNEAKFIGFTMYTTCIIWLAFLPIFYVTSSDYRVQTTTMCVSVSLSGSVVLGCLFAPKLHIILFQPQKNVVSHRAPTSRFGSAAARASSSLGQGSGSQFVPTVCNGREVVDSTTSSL
compound,measurement,setting,value
"C[C@@H](CN1CCC(Cc2ccccc2)CC1)[C@@H](O)c1ccc(O)cc1 [Ro25−6981, (αR,βS)-α-(4-hydroxyphenyl)-β-methyl-4-(phenylmethyl)-1-piperidinepropanol, reference compound]",peak amplitude of NMDAR currents,"NMDA receptor; 1 μM, p < 0.003",53.1 ± 8.5 % of control
"O=C(O)C1CCCCC1C(=O)Nc1cc(Cl)cc(Cl)c1 (centres unmarked) [Compound 2h, 2-(3,5-Dichlorophenylcarbamoyl)cyclohexanecarboxylic acid]","potentiation of EC20 agonist response, mGluR8",rat mGluR8,did not potentiate
same,"potentiation of EC20 agonist response, mGluR2",human mGluR2,did not potentiate
same,EC50,rat mGluR4,560 ± 100 nM
same,Fold shift rmGluR4/GIRK,rat mGluR4,7.7±0.6 fold
same,% Max rmGluR4/GIRK,rat mGluR4,107.6±6.3%
same,EC50,human mGluR4,750 ± 200 nM
same,response to compound alone in calcium assay,"human mGluR4; 10 μM, absence of glutamate, trace from original HTS",small calcium response
same,Fold shift hmGluR4/Gqi5,human mGluR4,6.5±1.0 fold
same,improved potency compared to PHCCC,human mGluR4; mGluR4 PAM potency relative to PHCCC,approximately 8 fold
same,% Max hmGluR4/Gqi5,human mGluR4; maximal potentiated EC20 response vs response to maximal glutamate alone,120.0±6.7%
same,"potentiation of EC20 agonist response, mGluR5",rat mGluR5,did not potentiate
same,"potentiation of EC20 agonist response, mGluR7",rat mGluR7,did not potentiate
same,"potentiation of EC20 agonist response, mGluR1",rat mGluR1,did not potentiate
"O=C(O)[C@@H]1CCCC[C@H]1C(=O)Nc1cc(Cl)cc(Cl)c1 (racemic) [VU0155040, (±)-trans-2-(3,5-Dichlorophenylcarbamoyl)cyclohexanecarboxylic acid]",Fold shift rmGluR4/GIRK,rat mGluR4,2.5±0.5 fold
same,Fold shift hmGluR4/Gqi5,human mGluR4,3.0±0.3 fold
"O=C(Nc1cc(Cl)cc(Cl)c1)[C@H]1CCCC[C@H]1C(=O)O (racemic) [VU0155041, (±)-cis-2-(3,5-Dicholorphenylcarbamoyl)cyclohexanecarboxylic acid]",haloperidol-induced catalepsy,"[1]; doses of 31 and 92 nmol, effects still present 30 min after infusion",significantly decrease
same,effect on radioligand binding at 67 targets,[2],no effect on binding at any target examined
same,reversal of reserpine-induced akinesia,[3]; 316 nmol,significant reversal of akinesia
same,Fold shift rmGluR4/GIRK,rat mGluR4,4.7±0.4 fold
same,EC50,"rat mGluR4; read-out: potency at rat mGluR4 (GIRK assay), potentiation of EC20 glutamate",693 ± 140 nM
same,Fold shift hmGluR4/Gqi5,human mGluR4,6.4±0.7 fold
same,solubility in vehicle,[4],soluble in an aqueous vehicle
same,amplitude of NMDA receptor currents,"NMDA receptor; 10 μM, p > 0.3",106.3 ± 5.8 % of control
"N[C@@H](CCC(=O)O)C(=O)O [glutamate, L-glutamate, reference compound]",EC50,rat mGluR4,9200 ± 1200 nM
"N[C@@H](CCP(=O)(O)O)C(=O)O [L-AP4, L-(+)-2-amino-4-phosphonobutryic acid, reference compound]",haloperidol-induced catalepsy,"[1]; 100−1000 nmol, dose-dependent, haloperidol 1.5 mg/kg i.p.",significantly decreased
same,reversal of reserpine-induced akinesia,[3]; 300 and 1000 nmol,significant reversals of akinesia
"O=C(O)C1CCCCC1C(=O)Nc1cc(Cl)cc(Cl)c1 [(1R, 2S)]",potency and efficacy of single cis-enantiomers,"human mGluR4; mGluR4, assay not specified, data not shown",equal potency and efficacy
"N-Phenyl-7-(hydroxyimino)cyclopropa[b]chromen-1a-carboxamide [PHCCC, reference compound]","maximal agonist response, percent of the maximal glutamate response","rat mGluR4; compound alone, no glutamate, observed at 30 μM",−2.3±2.0%
same,% Max rmGluR4/GIRK,rat mGluR4,120.3±4.4%
same,solubility in vehicle,[4]; vehicle for icv administration,only soluble in vehicles containing high concentrations of DMSO or other relatively toxic vehicles
same,EC50,mGluR4,~4000 nM
